Data as given in article PMC4116675 (Molecular microbiology, 2014).
Entries after “also recorded” stand apart in the source; their conditions may differ.

B1: MucA: anti-sigma factor; free MucA as competitor of resin-bound MucA (protein, UniProt P38107 1-194, looked up)
Sigma factor AlgU negative …: MSREALQETLSAVMDNEADELELRRVLAACGEDAELRSTWSRYQLARSVMHREPTLPKLDIAAAVSAALADEAAPPKAEKGPWRMVGRLAVAASVTLAVLAGVRLYNQNDALPQMAQQGTTPQIALPQVKGPAVLAGYSEEQGAPQVITNSSSSDTRWHEQRLPIYLRQHVQQSAVSGTESALPYARAASLENR
B2: MucB: competes for MucA binding and can inhibit this cleavage (protein, UniProt P38108 22-316, looked up)
Sigma factor AlgU regulatory …: ADASDWLNRLAEADRQNSFQGTFVYERNGSFSTHEIWHRVESDGAVRERLLQLDGARQEVVRVDGRTQCISGGLADQLADAQLWPVRKFDPSQLASWYDLRLVGESRVAGRPAVVLAVTPRDQHRYGFELHLDRDTGLPLKSLLLNEKGQLLERFQFTQLNTGAAPAEDQLQAGAECQVVGPAKADGEKTVAWRSEWLPPGFTLTRSFMRRSPVTPDPVACLTYGDGLARFSVFIEPLHGAMVGDARSQLGPTVVVSKRLQTDDGGQMVTVVGEVPLGTAERVALSIRPEAAAQK

Tests used:
[1] = system: AlgW (substrate 35S-MucA, inhibitor MucB); assay: AlgW cleavage of 35S-MucA in the presence of MucB; type: biochemical, Pseudomonas aeruginosa; settings: for MucA cleavage level relative to WVF and AlgW alone (no MucB): Figs. 4B vs 4D, CupB5 peptide + WVF + MucB; for antagonism / relief of MucB inhibition in vitro: summary statement, WVF-activated AlgW cleavage of MucA with MucB
[2] = system: AlgW (substrate 35S-MucA); assay: WVF-activated AlgW cleavage of 35S-MucA with or without CupB5 peptides; type: biochemical, Pseudomonas aeruginosa; settings: Fig. 5C; GYYYTVV 300 μM, increasing WVF, fixed MucA (50 μM)
Outline: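 Ni-NTA-purified AlgW (0.5 μM trimer) cleaved 35S-MucA (50 μM) across a range of WVF peptide concentrations, with or without CupB5 peptides (300 μM). Protease addition started the reactions; cold 10% TCA quenched them at timed points. Acid-soluble products were scintillation-counted against total radioactivity, and rates were divided by substrate and enzyme concentrations. Values were averages ± SEM (n=2), fitted to rate = basal + Vmax/(1 + (Kact/[peptide])h).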

MucB [3] = assay: MucB oligomerization, gel-filtration chromatography; type: binding, Pseudomonas aeruginosa; settings: Fig. S2
MucB [4] = settings: ref Lima et al., 2013; cited from earlier work
[5] = system: P. aeruginosa strain PAO1 and derivatives; assay: Alginate production and mucoid phenotype on plasmid overexpression of proteins; type: cell-based, Pseudomonas aeruginosa; settings: Fig. 6A, 6B; for alginate production in PAO1-VE2 on plasmid-mediated overproduction: PAO1-VE2 (mucE overexpressed); for alginate production in PAO1-VE22 on plasmid-mediated overproduction: PAO1-VE22 (cupB5 overexpressed), 0.1% L-arabinose, 37°C, 24 h

Molecule	MucA cleavage level relative to WVF and AlgW alone (no MucB) [1]	antagonism / relief of MucB inhibition in vitro [1]	alginate production in PAO1-VE2 on plasmid-mediated overproduction [5]	alginate production in PAO1-VE22 on plasmid-mediated overproduction [5]	further results
GYYYT	approximately one-third	did antagonize MucB inhibition in vitro; also recorded: only partially relieve MucB inhibition in vitro			potency and cooperativity of activation, GYYYT vs GYYYTVV ([1]; Fig. 4D, WVF 150 μM, MucB present): occurred at lower peptide concentrations and was less cooperative as judged by the Hill constant than activation by the GYYYTVV peptide
GYYYTVV	approximately one-third	antagonized MucB inhibition in vitro; also recorded: only partially relieve MucB inhibition in vitro			change in maximum rate of MucA cleavage on adding CupB5 peptide [2]: increased almost two-fold; change in MucB elution / conversion of MucB dimers to tetramers (MucB [3]): no substantial change in elution during gel-filtration chromatography; also recorded: did not convert MucB dimers into tetramers
Lipopolysaccharides					binding to MucB and displacement of MucA (MucB [4]): bind MucB and competitively displace MucA
B1			decreased alginate production in PAO1-VE2	as did plasmid-mediated overproduction of MucA	
B2			decreased alginate production in PAO1-VE2	plasmid-mediated MucB overproduction had this effect	
